pIC50: −log10 of the molar value.
Legend:
Candida albicans [1] = assay: Antifungal activity against Candida albicans in yeast extract-peptone-glucose medium at 300 ug/ml after 48 hrs by disc diffusion assay; type: functional; conditions: read-out: DIZ
Method in brief: (§1)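 C. albicans cells at a set number were spread on YEPD agar, either plain or containing the cell-wall disruptant named in the line (SDS, Congo red or calcofluor white). Compound solution, or the reference solvent as control, was spotted onto 0.5 cm discs placed on the lawn. Plates were incubated at 30 °C and the inhibition zone diameter was measured.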

Candida albicans [2] = assay: Antifungal activity against Candida albicans in yeast extract-peptone-glucose medium at 375 ug/ml after 48 hrs by disc diffusion assay; type: functional; conditions: read-out: DIZ; method in brief: as §1
Candida albicans [3] = assay: Antifungal activity against Candida albicans in yeast extract-peptone-glucose medium at 375 ug/ml after 48 hrs by disc diffusion assay in presence of 100 ug/ml of calcofluor white; type: functional; method in brief: as §1
Escherichia coli [4] = assay: Antibacterial activity against Escherichia coli harboring ampicillin-resistance gene encoding plasmid at 500 ug/ml after 24 hrs by disc diffusion assay; type: functional; conditions: read-out: DIZ
Method in brief: (§2)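 Disc diffusion used an E. coli strain carrying a plasmid that encodes an ampicillin-resistance gene. Inhibition zone diameters were recorded and compared against the corresponding solvent controls.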

Candida albicans [5] = assay: Antifungal activity against Candida albicans in yeast extract-peptone-glucose medium at 375 ug/ml after 48 hrs by disc diffusion assay in presence of 0.01% of sodium dodecylsulphate; type: functional; conditions: read-out: DIZ; method in brief: as §1
Candida albicans [6] = assay: Antifungal activity against Candida albicans in yeast extract-peptone-glucose medium at 375 ug/ml after 48 hrs by disc diffusion assay in presence of rhodamine 6G
Candida albicans [7] = assay: Antifungal activity against Candida albicans in yeast extract-peptone-glucose medium at 375 ug/ml after 48 hrs by disc diffusion assay in presence of 150 ug/ml of congo red; type: functional; method in brief: as §1
Escherichia coli [8] = assay: Antibacterial activity against Escherichia coli harboring ampicillin-resistance gene encoding plasmid at 300 ug/ml after 24 hrs by disc diffusion assay; type: functional; conditions: read-out: DIZ; method in brief: as §2
Candida albicans [9] = assay: Antifungal activity against Candida albicans in yeast extract-peptone-glucose medium at 300 ug/ml after 48 hrs by disc diffusion assay in presence of 150 ug/ml of congo red; type: functional; method in brief: as §1
Candida albicans [10] = assay: Antifungal activity against Candida albicans in yeast extract-peptone-glucose medium at 300 ug/ml after 48 hrs by disc diffusion assay in presence of 0.01% of sodium dodecylsulphate; type: functional; conditions: read-out: DIZ; method in brief: as §1
Candida albicans [11] = assay: Antifungal activity against Candida albicans in yeast extract-peptone-glucose medium at 300 ug/ml after 48 hrs by disc diffusion assay in presence of […]; type: functional
Method in brief: (§3)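 This is a C. albicans disc diffusion on YEPD agar containing rhodamine 6G, a substrate of the Cdr1p/Cdr2p ATP-dependent efflux pumps, to test for enhanced R6G toxicity. A set number of cells was spread, and 0.5 cm discs were spotted with compound solution or reference solvent. Plates were incubated at 30 °C and the zone diameter was measured.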

Candida albicans [12] = assay: Antifungal activity against Candida albicans in yeast extract-peptone-glucose medium at 500 ug/ml after 48 hrs by disc diffusion assay in presence of 150 ug/ml of congo red; type: functional
Method in brief: (§4)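 Disc diffusion on YEPD agar containing a cell-wall-disrupting agent (SDS, Congo red or calcofluor white) and spread with a set number of C. albicans cells. Compound and reference solvent spotted on 0.5 cm discs. Incubated at 30 °C, then inhibition zone diameter measured against solvent.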

Candida albicans [13] = assay: Antifungal activity against Candida albicans in yeast extract-peptone-glucose medium at 500 ug/ml after 48 hrs by disc diffusion assay in presence of rhodamine 6G
Candida albicans [14] = assay: Antifungal activity against Candida albicans in yeast extract-peptone-glucose medium at 500 ug/ml after 48 hrs by disc diffusion assay; type: functional; conditions: read-out: DIZ
Method in brief: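 Solid-phase assay on YEPD agar spread with a set number of C. albicans cells. Compound solution and reference solvent spotted onto 0.5 cm discs. Plates incubated at 30 °C, and inhibition zone diameter measured against solvent control.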

Candida albicans [15] = assay: Antifungal activity against Candida albicans in yeast extract-peptone-glucose medium at 500 ug/ml after 48 hrs by disc diffusion assay in presence of 0.01% of sodium dodecylsulphate; type: functional; conditions: read-out: DIZ; method in brief: as §4
Candida albicans [16] = assay: Antifungal activity against Candida albicans in yeast extract-peptone-glucose medium at 500 ug/ml after 48 hrs by disc diffusion assay in presence of 100 ug/ml of calcofluor white; type: functional; method in brief: as §4
Candida albicans [17] = assay: Antifungal activity against Candida albicans in synthetic dextrose minimal medium after 48 hrs by ELISA based serial dilution method
Escherichia coli [18] = assay: Antibacterial activity against Escherichia coli harboring ampicillin-resistance gene encoding plasmid at 250 ug/ml after 24 hrs by disc diffusion assay; type: functional; conditions: read-out: DIZ; method in brief: as §2
Candida albicans [19] = assay: Antifungal activity against Candida albicans in yeast extract-peptone-glucose medium at 250 ug/ml after 48 hrs by disc diffusion assay in presence of 150 ug/ml of congo red; type: functional; method in brief: as §1
Candida albicans [20] = assay: Antifungal activity against Candida albicans in yeast extract-peptone-glucose medium at 250 ug/ml after 48 hrs by disc diffusion assay in presence of 100 ug/ml of calcofluor white; type: functional; method in brief: as §1
Candida albicans [21] = assay: Antifungal activity against Candida albicans in yeast extract-peptone-glucose medium at 250 ug/ml after 48 hrs by disc diffusion assay in presence of rhodamine 6G
Candida albicans [22] = assay: Antifungal activity against Candida albicans in yeast extract-peptone-glucose medium at 250 ug/ml after 48 hrs by disc diffusion assay in presence of 0.01% of sodium dodecylsulphate; type: functional; conditions: read-out: DIZ; method in brief: as §1
Candida albicans [23] = assay: Antifungal activity against Candida albicans in yeast extract-peptone-glucose medium at 250 ug/ml after 48 hrs by disc diffusion assay; type: functional; conditions: read-out: DIZ; method in brief: as §1
Candida albicans [24] = assay: Antifungal activity against Candida albicans in yeast extract-peptone-glucose medium at 150 ug/ml after 48 hrs by disc diffusion assay in presence of 150 ug/ml of congo red; type: functional; conditions: read-out: DIZ; method in brief: as §1
Candida albicans [25] = assay: Antifungal activity against Candida albicans in yeast extract-peptone-glucose medium at 150 ug/ml after 48 hrs by disc diffusion assay in presence of 100 ug/ml of calcofluor white; type: functional; method in brief: as §1
Candida albicans [26] = assay: Antifungal activity against Candida albicans in yeast extract-peptone-glucose medium at 150 ug/ml after 48 hrs by disc diffusion assay; type: functional; conditions: read-out: DIZ; method in brief: as §1
Candida albicans [27] = assay: Antifungal activity against Candida albicans in yeast extract-peptone-glucose medium at 150 ug/ml after 48 hrs by disc diffusion assay in presence of 0.01% of sodium dodecylsulphate; type: functional; conditions: read-out: DIZ; method in brief: as §1
Candida albicans [28] = assay: Antifungal activity against Candida albicans in yeast extract-peptone-glucose medium at 450 ug/ml after 48 hrs by disc diffusion assay in presence of 100 ug/ml of calcofluor white; type: functional; method in brief: as §1
Candida albicans [29] = assay: Antifungal activity against Candida albicans in yeast extract-peptone-glucose medium at 450 ug/ml after 48 hrs by disc diffusion assay in presence of […]; type: functional; method in brief: as §3
Candida albicans [30] = assay: Antifungal activity against Candida albicans in yeast extract-peptone-glucose medium at 450 ug/ml after 48 hrs by disc diffusion assay in presence of 150 ug/ml of congo red; type: functional; method in brief: as §1
Candida albicans [31] = assay: Antifungal activity against Candida albicans in yeast extract-peptone-glucose medium at 450 ug/ml after 48 hrs by disc diffusion assay in presence of 0.01% of sodium dodecylsulphate; type: functional; conditions: read-out: DIZ; method in brief: as §1
Candida albicans [32] = assay: Antifungal activity against Candida albicans in yeast extract-peptone-glucose medium at 450 ug/ml after 48 hrs by disc diffusion assay; type: functional; conditions: read-out: DIZ; method in brief: as §1
Escherichia coli [33] = assay: Antibacterial activity against Escherichia coli harboring ampicillin-resistance gene encoding plasmid at 450 ug/ml after 24 hrs by disc diffusion assay; type: functional; conditions: read-out: DIZ; method in brief: as §2

Work on Clc1ccc(COC(Cn2ccnc2)c2ccc(Cl)cc2Cl)c(Cl)c1 (stereo unspecified) [MICONAZOLE] yielded a zone of inhibition at 300 µg/mL (Candida albicans [1]) of 12 mm.

In the case of OC(Cn1cncn1)(Cn1cncn1)c1ccc(F)cc1F [FLUCONAZOLE], the zone of inhibition at 300 µg/mL (Candida albicans [1]) was 15 mm.

In the case of O=C(C(=O)N1CCCC1)c1cn(CCCCCn2cc(C(=O)C(=O)N3CCCC3)c3ccccc32)c2ccccc12, the zone of inhibition at 375 µg/mL (Candida albicans [2]) was 5.5 mm, the “diameter of the inhibition zone (DIZ)” value (Candida albicans [3]) was 5.5 mm and the zone of inhibition at 500 µg/mL (Escherichia coli [4]) was 8 mm. The zone of inhibition at 375 µg/mL (Candida albicans [5]) was 6 mm, the “diameter of the inhibition zone (DIZ)” value (Candida albicans [6]) was 6.5 mm and the “diameter of the inhibition zone (DIZ)” value (Candida albicans [7]) was 8 mm.

In the case of O=C(C(=O)N1CCCCC1)c1cn(Cc2ccc(Cn3cc(C(=O)C(=O)N4CCCCC4)c4ccccc43)cc2)c2ccccc12, the zone of inhibition at 300 µg/mL (Escherichia coli [8]) was 9 mm, the “diameter of the inhibition zone (DIZ)” value (Candida albicans [9]) was 7.5 mm and the zone of inhibition at 300 µg/mL (Candida albicans [10]) was 7.5 mm. For the same compound, the “diameter of the inhibition zone (DIZ)” value (Candida albicans [11]) was 6 mm.

O=C(C(=O)N1CCCCC1)c1cn(CCCn2cc(C(=O)C(=O)N3CCCCC3)c3cc(Br)ccc32)c2ccc(Br)cc12 was tested, and the “diameter of the inhibition zone (DIZ)” value (Candida albicans [12]) was 9.5 mm, the zone of inhibition at 500 µg/mL (Escherichia coli [4]) was 9 mm and the “diameter of the inhibition zone (DIZ)” value (Candida albicans [13]) was 7.5 mm. The zone of inhibition at 500 µg/mL (Candida albicans [14]) was 6 mm, the zone of inhibition at 500 µg/mL (Candida albicans [15]) was 8 mm and the “diameter of the inhibition zone (DIZ)” value (Candida albicans [16]) was 6.5 mm.

In the case of O=C(NCc1ccccc1)C(=O)c1cn(CCCn2cc(C(=O)C(=O)NCc3ccccc3)c3ccccc32)c2ccccc12, the pIC50 (Candida albicans [17]) was 3.92, the zone of inhibition at 250 µg/mL (Escherichia coli [18]) was 12 mm and the “diameter of the inhibition zone (DIZ)” value (Candida albicans [19]) was 8 mm. For the same compound, the “diameter of the inhibition zone (DIZ)” value (Candida albicans [20]) was 7 mm, the “diameter of the inhibition zone (DIZ)” value (Candida albicans [21]) was 7 mm and the zone of inhibition at 250 µg/mL (Candida albicans [22]) was 8.5 mm. The zone of inhibition at 250 µg/mL (Candida albicans [23]) was 9 mm.

In the case of O=C(C(=O)N1CCCCC1)c1cn(CCCCn2cc(C(=O)C(=O)N3CCCCC3)c3ccccc32)c2ccccc12, the zone of inhibition at 300 µg/mL (Escherichia coli [8]) was 10.5 mm, the zone of inhibition at 150 µg/mL (Candida albicans [24]) was 6 mm and the “diameter of the inhibition zone (DIZ)” value (Candida albicans [25]) was 6 mm. The zone of inhibition at 150 µg/mL (Candida albicans [26]) was 6 mm and the zone of inhibition at 150 µg/mL (Candida albicans [27]) was 6.5 mm.

With O=C(C(=O)N1CCCCC1)c1cn(CCCCCn2cc(C(=O)C(=O)N3CCCCC3)c3ccccc32)c2ccccc12 the “diameter of the inhibition zone (DIZ)” value (Candida albicans [28]) was 6.5 mm, the “diameter of the inhibition zone (DIZ)” value (Candida albicans [29]) was 6.5 mm and the “diameter of the inhibition zone (DIZ)” value (Candida albicans [30]) was 7 mm. For the same compound, the zone of inhibition at 450 µg/mL (Candida albicans [31]) was 6.5 mm, the zone of inhibition at 450 µg/mL (Candida albicans [32]) was 6 mm and the zone of inhibition at 450 µg/mL (Escherichia coli [33]) was 8.5 mm.

Source: ChEMBL document CHEMBL1777792, “Synthesis and evaluation of indole-based new scaffolds for antimicrobial activities--identification of promising candidates” (Bioorg Med Chem Lett, 2011)
